The target in series [1] is T1, Ribosomal protein S6 kinase alpha-3 (Homo sapiens, UniProt P51812). The experiment in a line: Inhibition of full length human GST-tagged RSK2 using Ulight-rpS6 as substrate at 10 uM incubated for 1 hr in presence of ATP by TR FRET assay. The method, boiled down:
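Recombinant RSK2 at 500 pM final with 250 nM ULight-rpS6 (Ser235/236) substrate and 3 μM ATP, in 50 mM HEPES pH 7.5, 10 mM MgCl2, 1 mM EGTA, 2 mM DTT, 0.01% Tween 20. DMSO ≤0.5%. Ran 1 h at room temperature, stopped with 10 mM EDTA. Eu anti-phospho antibody (2 nM) TR-FRET, 665/615 nm ratio read.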
For orientation: In TR-FRET formats the signal depends on donor and acceptor labels being close together.

The target in series [2] is T1, Ribosomal protein S6 kinase alpha-3. Description: Inhibition of full length human GST-tagged RSK2 using Ulight-rpS6 as substrate incubated for 1 hr in presence of ATP by TR FRET assay.
The subject of series [3] is MOLM-13. The experiment in a line: Antiproliferative activity against human MOLM13 assessed as reduction in cell viability incubated for 72 hrs by MTS assay. Format: functional, cell-based. Conditions: MOLM-13, 72 h. (In general: Tetrazolium dyes change colour on reduction, which living cells bring about.)
For series [4], the system named is MOLM-13. The experiment in a line: Antiproliferative activity against human MOLM13 assessed as reduction in cell viability incubated for 72 hrs by CellTiter-Glo assay. Format: functional, cell-based. Conditions: MOLM-13, 72 h. The method, boiled down:
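CellTiter-Glo viability in MOLM-13 cells seeded at 30,000 per well, treated across 60 µM to 247 nM at 37°C for up to 72 h. Plates equilibrated 30 min at RT, reagent added, shaken 2 min, luminescence read after 10 min. Final DMSO ≤0.5%; n = 3.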
In general terms: ATP-based viability assays read luminescence as a measure of living cells.

The test system of series [5] is MOLM-13. The experiment in a line: Antiproliferative activity against human MOLM13 assessed as reduction in cell viability incubated for 72 hrs by CellTox green assay. The class given is functional, cell-based. Conditions: MOLM-13, 72 h.
Series [6] has as its target Bromodomain-containing protein 4 (Homo sapiens, UniProt O60885). Description: Binding affinity to BRD4 bromodomain 1 (unknown origin) by ITC assay.
In series [7] the test system is MOLM-13. Description: Antiproliferative activity against human MOLM13 assessed as reduction in cell viability at 0.25 to 60 uM incubated for 24 hrs by CellTox green assay. The class given is functional, cell-based. Put shortly:
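Cytotoxicity read by CellTox Green: MOLM-13 cells, 60,000 per well, in medium with CellTox Green dye at 1:500, treated over 60 μM to 247 nM at 37°C. Fluorescence (ex 485/em 520 nm) read at 0, 24, 48 and 72 h.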

Series [8] concerns MOLM-13. The experiment in a line: Antiproliferative activity against human MOLM13 assessed as reduction in cell viability at 0.25 to 60 uM incubated for 24 hrs by MTS assay. The class given is functional, cell-based. Put shortly:
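MOLM-13 cells, 60,000 per well, given compound over 60 μM to 247 nM, incubated at 37°C for 24 to 72 h. CellTiter 96 AQueous One (MTS) reagent added for 3 h, formazan absorbance read at 490 nm. EC50 or percentage values derived.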

In series [9] the test system is MOLM-13. Description: Antiproliferative activity against human MOLM13 assessed as reduction in cell viability at 0.25 to 60 uM incubated for 24 hrs by CellTiter-Glo assay. Format: functional, cell-based. Put shortly: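 MOLM-13 cells, 30,000 per well in medium, treated over 60 μM to 247 nM and held at 37°C for 24 to 72 h. Plates equilibrated 30 min at RT, CellTiter-Glo reagent added, shaken 2 min, luminescence read after 10 min at rt. n = 3.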

The subject of series [10] is MOLM-13. The experiment in a line: Antiproliferative activity against human MOLM13 assessed as reduction in cell viability at 60 uM incubated for 72 hrs by MTS assay. The class given is functional. Conditions: MOLM-13, 72 h, read-out: GI.
Series [11] has as its target T1, Ribosomal protein S6 kinase alpha-3. Description: Inhibition of RSK2 (unknown origin).
The target of series [12] is Ribosomal protein S6 kinase alpha-2 (Homo sapiens, UniProt Q15349). The experiment in a line: Inhibition of RSK3 (unknown origin).
Series [13] addresses Ribosomal protein S6 kinase alpha-1 (Homo sapiens, UniProt Q15418). Description: Inhibition of RSK1 (unknown origin).
The subject of another series is HEK293. The experiment in a line: Cytotoxicity in HEK293 cells assessed as reduction in cell viability. Format: cell-based. Conditions: human.

Structures are written as SMILES. Calls of active or inactive are those of the source. No cut-off for these calls is given here.

In general, inhibition refers to the share of the control response that was lost under treatment. In general, IC50 refers to the concentration that gives 50% inhibition. As a reminder, the EC50 is the concentration that produces a half-maximal response. Broadly, the Kd is the constant that tells how readily two partners part at equilibrium. A low value points to higher affinity.

T1 sequence (P51812 whole entry): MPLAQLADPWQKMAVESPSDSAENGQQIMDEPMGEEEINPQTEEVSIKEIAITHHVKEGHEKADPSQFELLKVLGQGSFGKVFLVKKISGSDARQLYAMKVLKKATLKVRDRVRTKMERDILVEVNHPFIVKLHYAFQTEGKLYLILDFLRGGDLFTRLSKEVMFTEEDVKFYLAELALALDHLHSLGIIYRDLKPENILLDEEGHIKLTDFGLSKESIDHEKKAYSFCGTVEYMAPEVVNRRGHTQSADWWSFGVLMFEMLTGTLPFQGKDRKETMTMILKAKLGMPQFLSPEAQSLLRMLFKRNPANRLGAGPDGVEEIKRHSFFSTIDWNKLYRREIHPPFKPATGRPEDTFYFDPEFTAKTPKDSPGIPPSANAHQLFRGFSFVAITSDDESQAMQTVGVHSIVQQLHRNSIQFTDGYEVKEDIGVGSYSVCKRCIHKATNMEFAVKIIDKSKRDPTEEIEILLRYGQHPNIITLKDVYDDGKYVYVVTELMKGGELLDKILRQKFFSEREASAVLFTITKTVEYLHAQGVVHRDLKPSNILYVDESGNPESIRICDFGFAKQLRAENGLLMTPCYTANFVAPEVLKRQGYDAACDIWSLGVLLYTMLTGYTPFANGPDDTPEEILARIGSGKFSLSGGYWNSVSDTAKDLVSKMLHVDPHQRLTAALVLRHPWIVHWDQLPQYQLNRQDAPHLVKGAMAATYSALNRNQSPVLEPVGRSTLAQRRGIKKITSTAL
Sequence of Ribosomal protein S6 kinase alpha-1 (Q15418 whole entry): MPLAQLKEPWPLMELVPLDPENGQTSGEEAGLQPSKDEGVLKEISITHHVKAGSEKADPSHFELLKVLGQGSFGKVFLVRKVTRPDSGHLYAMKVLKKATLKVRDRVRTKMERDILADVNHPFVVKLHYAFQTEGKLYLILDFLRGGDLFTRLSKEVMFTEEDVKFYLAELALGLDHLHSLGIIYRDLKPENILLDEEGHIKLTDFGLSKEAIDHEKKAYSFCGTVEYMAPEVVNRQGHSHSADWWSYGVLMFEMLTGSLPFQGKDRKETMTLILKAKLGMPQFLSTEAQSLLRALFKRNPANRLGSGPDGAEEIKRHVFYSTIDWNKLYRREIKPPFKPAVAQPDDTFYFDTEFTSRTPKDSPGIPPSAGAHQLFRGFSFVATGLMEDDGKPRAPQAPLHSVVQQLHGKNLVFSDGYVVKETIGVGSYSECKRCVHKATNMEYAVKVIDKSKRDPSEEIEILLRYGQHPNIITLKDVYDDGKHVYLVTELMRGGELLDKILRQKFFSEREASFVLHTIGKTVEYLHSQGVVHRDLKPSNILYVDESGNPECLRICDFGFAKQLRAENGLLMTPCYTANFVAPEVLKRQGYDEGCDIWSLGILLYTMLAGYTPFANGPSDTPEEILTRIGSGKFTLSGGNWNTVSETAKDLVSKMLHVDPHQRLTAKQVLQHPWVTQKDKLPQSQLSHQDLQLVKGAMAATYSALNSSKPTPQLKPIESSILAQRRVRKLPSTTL
Sequence of Ribosomal protein S6 kinase alpha-2 (Q15349 whole entry): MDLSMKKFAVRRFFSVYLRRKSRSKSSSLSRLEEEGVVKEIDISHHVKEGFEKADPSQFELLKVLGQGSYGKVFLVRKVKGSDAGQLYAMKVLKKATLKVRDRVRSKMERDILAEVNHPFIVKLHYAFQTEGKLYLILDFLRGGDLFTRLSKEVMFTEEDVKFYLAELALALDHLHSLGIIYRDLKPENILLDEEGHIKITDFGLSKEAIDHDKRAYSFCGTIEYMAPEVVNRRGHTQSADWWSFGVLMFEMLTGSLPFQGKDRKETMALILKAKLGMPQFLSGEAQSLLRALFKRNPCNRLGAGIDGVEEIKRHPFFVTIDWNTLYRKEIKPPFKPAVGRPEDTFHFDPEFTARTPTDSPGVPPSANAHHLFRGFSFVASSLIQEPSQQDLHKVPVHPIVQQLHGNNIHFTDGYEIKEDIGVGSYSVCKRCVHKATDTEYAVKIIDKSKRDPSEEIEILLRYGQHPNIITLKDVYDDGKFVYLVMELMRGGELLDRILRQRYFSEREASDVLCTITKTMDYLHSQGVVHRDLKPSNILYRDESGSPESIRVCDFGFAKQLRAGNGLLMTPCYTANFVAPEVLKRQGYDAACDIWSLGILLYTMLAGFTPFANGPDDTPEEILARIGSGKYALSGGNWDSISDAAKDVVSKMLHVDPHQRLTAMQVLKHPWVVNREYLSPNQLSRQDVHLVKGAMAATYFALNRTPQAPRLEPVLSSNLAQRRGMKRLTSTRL

For `Oc1c(F)cc(Nc2ncccn2)cc1F`, the inhibition in [1] amounted to 45%.

With `CC(C)CCN1c2nc(Nc3ccc(O)c(Br)c3)ncc2N(C)C(=O)C1C` (configuration not stated), the IC50 in [2] turned out to be 141 nM.

Consider `CC(C)CCN1CC(=O)Nc2cnc(Nc3ccc(O)c(F)c3)nc21`, for which, in series [2], the half-maximal inhibitory concentration (IC50) came out at 38.3 nM. Also, the EC50 was found to be 4390 nM in the series with MOLM-13 [3], 2230 nM in the series with MOLM-13 [4] and 4640 nM with MOLM-13 [5].

On to `CC(C)CCN1c2nc(Nc3cc(F)cc(F)c3)ncc2N(C)C(=O)C1C` (configuration not stated), for which the inhibition in series [1] was 71%.

In turn, `CC(C)CCN1c2nc(Nc3cc(F)c(O)c(F)c3)ncc2N(C)C(=O)C1C` (configuration not stated) came in with a Kd in series [6] of 3500 nM. For the same compound, the EC50 with MOLM-13 [3] was found to be 2800 nM; in the series on MOLM-13 [4] it was 1890 nM; in the series on MOLM-13 [5], 3410 nM. The result in the series on MOLM-13 [7], with MOLM-13 [8] and in the series with MOLM-13 [9] was Active.

Regarding `CC1Nc2nc(Nc3cc(F)c(O)c(F)c3)ncc2NC1=O` (configuration not stated), in [1], the inhibition stood at 83%.

For the compound `CC(C)CCN1c2nc(Nc3ccc(O)c(F)c3)ncc2N(C)C(=O)C1C` (configuration not stated), in series [2], the half-inhibitory concentration (IC50) stood at 25.4 nM. Besides, the results for the EC50 in the series on MOLM-13 [3], with MOLM-13 [4] and in the series on MOLM-13 [5] were 1690 nM, 870 nM and 3160 nM, respectively.

On to `CC(C)CCN1CC(=O)N(C)c2cnc(Nc3cc(F)c(O)c(F)c3)nc21`, for which, in series [2], the IC50 amounted to 17.6 nM. Besides, the values for the EC50 with MOLM-13 [3], with MOLM-13 [4] and in the series with MOLM-13 [5] were 2710 nM, 1670 nM and 4540 nM, respectively.

As for `CC(C)CCN1c2nc(Nc3ccc(O)c(Cl)c3)ncc2N(C)C(=O)C1C` (configuration not stated), in [2], the concentration for half-maximal inhibition (IC50) worked out at 71.5 nM.

Turning to `Oc1c(F)cc(-c2cnccc2-c2ccc(N3CCOCC3)cc2)cc1F`, in the series with MOLM-13 [10], the inhibition of growth at 60 µM turned out to be 79%. The half-maximal inhibitory concentration (IC50) in series [11] was 5 nM; in series [12], 4 nM; in series [13], 6 nM. Also, the concentration giving a half-maximal response (EC50) came to 19100 nM in the series on MOLM-13 [4] and 23400 nM in the series with MOLM-13 [5]. Further, the Activity result in the series with HEK293 is given as “Toxic”.

Consider `CC(C)CCN1CC(=O)N(C)c2cnc(Nc3ccc(O)c(F)c3)nc21`, for which the IC50 in series [2] was determined as 24.7 nM.

`Nc1nc(Nc2cc(F)c(O)c(F)c2)ncc1[N+](=O)[O-]`: the inhibition in series [1] is 72%.

In the case of `CC(C)CCN1c2nc(Nc3cc(Cl)c(O)c(Cl)c3)ncc2N(C)C(=O)C1C` (configuration not stated), in series [1], the inhibition turned out to be 83%.

In the case of `CN1CCN(c2ccc(-c3ccncc3-c3cc(F)c(O)c(F)c3)cc2)CC1`, the inhibition of growth at 60 µM in the series with MOLM-13 [10] was 75%. The EC50 amounted to 9710 nM with MOLM-13 [4] and 22000 nM with MOLM-13 [5]. For the same compound, the Activity result in the series with HEK293 is “Toxic”.

Turning to `Nc1cnc(Nc2cc(F)c(O)c(F)c2)nc1N`, the inhibition in series [1] amounted to 38%.

As for `CC(C)CCN1c2nc(Nc3cc(F)c(O)c(F)c3)ncc2NC(=O)C1C` (configuration not stated), the inhibition of growth at 60 µM with MOLM-13 [10] was determined as 56%. Also, the IC50 in series [2] stood at 18.2 nM. For the same compound, the EC50 stood at 17400 nM with MOLM-13 [4] and 18100 nM in the series with MOLM-13 [5]. For the same compound, the Activity entry in the series with HEK293 is given as “Toxic”.

On to `CC(C)CCN1c2nc(Nc3ccc(CO)cc3)ncc2N(C)C(=O)C1C` (configuration not stated), for which the concentration for half-maximal inhibition (IC50) in series [2] was 739 nM.

As for `CC(C)CCN1c2nc(Nc3ccc(O)cc3)ncc2N(C)C(=O)C1C` (configuration not stated), the 50% inhibitory concentration (IC50) in series [2] stood at 54.8 nM.

Consider `CC(C)CCN1c2nc(Nc3cc(Br)c(O)c(Br)c3)ncc2N(C)C(=O)C1C` (configuration not stated), for which the inhibition in [1] is 78%.

Turning to `CC(C)CCN1CC(=O)Nc2cnc(Nc3cc(F)c(O)c(F)c3)nc21`, in series [2], the IC50 worked out at 23.4 nM. The EC50 in the series with MOLM-13 [3] came to 6820 nM; with MOLM-13 [4], 6200 nM; with MOLM-13 [5], 6850 nM.

As for `COc1c(F)cc(Nc2ncc3c(n2)N(CCC(C)C)C(C)C(=O)N3C)cc1F` (configuration not stated), in series [1], the inhibition was 43%.
